Assay results reported in ChEMBL document CHEMBL1126642, “N-(1-methyl-5-indolyl)-N'-(3-pyridyl)urea hydrochloride: the first selective 5-HT1C receptor antagonist” (J Med Chem, 1993).

What was measured:
[1] = molecular target: T1, 5-hydroxytryptamine receptor 2C (Rattus norvegicus) (UniProt P08909); assay: Binding affinity towards rat 5-hydroxytryptamine 1C receptor using [3H]mesulergine as radioligand expressed in 293 cells; type: cell-based; conditions: HEK293
T1 sequence (whole entry): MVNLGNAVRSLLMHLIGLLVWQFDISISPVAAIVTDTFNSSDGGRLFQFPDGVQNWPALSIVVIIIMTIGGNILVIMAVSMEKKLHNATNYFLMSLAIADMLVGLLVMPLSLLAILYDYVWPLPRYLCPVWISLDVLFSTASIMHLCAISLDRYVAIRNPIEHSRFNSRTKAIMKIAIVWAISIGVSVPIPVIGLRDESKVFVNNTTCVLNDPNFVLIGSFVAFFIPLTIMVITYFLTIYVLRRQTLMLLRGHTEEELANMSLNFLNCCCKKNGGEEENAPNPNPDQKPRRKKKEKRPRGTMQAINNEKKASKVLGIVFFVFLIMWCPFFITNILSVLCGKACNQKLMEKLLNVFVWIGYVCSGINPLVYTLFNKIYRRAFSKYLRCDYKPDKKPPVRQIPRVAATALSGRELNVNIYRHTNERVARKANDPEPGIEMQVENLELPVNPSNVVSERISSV
How it was run: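 Cloned rat 5-HT1C receptor expressed in 293 cells, labelled with [3H]mesulergine. Values are means ± SEM of n = 3 determinations.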

[2] = Selectivity ratio is Ki value of 5-HT2 receptor to that of 5-HT1c receptor
How it was run: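 Ratio of Ki at 5-HT2 ([3H]ketanserin, rat frontal cortex) to Ki at 5-HT1C ([3H]mesulergine, rat clone in 293 cells). Each Ki is a mean of n = 3 determinations.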

Row | pK1 [1] | Selectivity [2] | SMILES
1 | 6.49 | > 19 | Cn1ccc2c(NC(=O)Nc3ccccn3)cccc21
2 | < 5.3 |  | Cn1ccc2cccc(NC(=O)Nc3ccccc3)c21
3 | 7.18 | 45 | Cn1ccc2c(NC(=O)Nc3ccncc3)cccc21
